From paper PMC5415879 (Molecular Pharmaceutics, 2017)
Where no end group is shown, it is not given here.

Columns and labels:
Type in all cases: physicochemical
[1] = Particle morphology by atomic force microscopy; details: nanostructures immobilized on poly-L-lysine coated mica, room temperature
[2] = Critical aggregation concentration, Nile red assay; details: Nile red fluorescence (Ex550/Em635), PBS pH 7.4, 0.1 to 500 μg/mL, overnight incubation at room temperature; intersection of two linear fits
[3] = Particle morphology and size by transmission electron microscopy; details: 0.1 mg/mL in HEPES 10 mM, negative staining with 2% uranyl acetate
Procedure, shortened: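 Applies to peptide–pNIPAm self-assembled particles. Samples at 0.1 mg/mL in 10 mM HEPES are applied to prewarmed carbon-coated copper grids for 2 min, and excess liquid is blotted off with filter paper. Grids are negatively stained with 2% uranyl acetate for 45 s and dried 10 min at room temperature. Morphology and size are then read from TEM images.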

Substance: Ac-AAVVLLLWGQAEPDRAHYNIVTF [HPV-SA]
- particle diameter by AFM [1]: ~100 nm
- critical aggregation concentration (CAC) [2]: ca. 15 μM

Substance: HPV16 E7_43–57-poly(DMAm) [HPV-pDMAm]
- particle size by TEM [3]: no particles

Substance: HPV16 E7_43–57-poly(NIPAm) [HPV-pNIPAm]
- particle size by TEM [3]: 20–80 nm

Substance: OVA250–264-poly(NIPAm) [OVA-pNIPAm]
- particle size by TEM [3]: 20–80 nm
